According to ChEMBL document CHEMBL1123201, “7-(Trifluoromethyl)-4-aminoquinoline hypotensives: novel peripheral sympatholytics” (J Med Chem, 1986):
Where “and” joins values, the source holds several entries; their conditions need not be identical. Equal entries are not always repeated. Calls of active or inactive are those of the source. The rule behind the calls is not given here.

Experiments:
[1] = test system: Rattus norvegicus; experiment: Compound was tested for hypotensive activity by measuring the average change in mean arterial blood pressure in mmHg after 4 hr at 50 mg/Kg oral dosing of a conscious rat; format: functional, Artery
Method in brief: (§1)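 Restrained (towel-wrapped, to raise sympathetic tone) conscious female Sprague-Dawley rats with chronic indwelling aortic cannulas exteriorized at the nape; blood pressure recorded directly by transducer before and 4 and 24 h after oral dosing. Compound suspended in carboxymethylcellulose vehicle, 10 mL/kg; doses 50 to 0.05 mg/kg. Two rats averaged per time point; average change ≥5 mmHg taken as significant (p < 0.05).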

[2] = test system: Rattus norvegicus; experiment: Compound was tested for hypotensive activity by measuring the average change in mean arterial blood pressure in mmHg after 24 hr at 50 mg/Kg oral dosing of a conscious rat; format: functional, Artery; method in brief: as §1
[3] = test system: Rattus norvegicus; experiment: Hypotensive activity in conscious rat 24 hr after 5 mg/kg p.o. administration.; format: functional; details: route oral; method in brief: as §1
[4] = test system: Rattus norvegicus; experiment: Hypotensive activity in conscious rat 4 hr after 5 mg/kg p.o. administration.; format: functional; details: route oral; method in brief: as §1
[5] = organism: Mus musculus; experiment: Lowest dose of compound associated with unacceptable clinical signs.; format: functional
[6] = Acute toxicity was determined in mice; format: organism-based; details: mouse, in vivo
[7] = test system: Rattus norvegicus; experiment: Compound was tested for hypotensive activity by measuring the average change in mean arterial blood pressure in mmHg after 4 hr at 0.5 mg/Kg oral dosing of a conscious rat; format: functional, Artery; method in brief: as §1
[8] = test system: Rattus norvegicus; experiment: Compound was tested for hypotensive activity by measuring the average change in mean arterial blood pressure in mmHg after 24 hr at 0.5 mg/Kg oral dosing of a conscious rat; format: functional, Artery; method in brief: as §1
[9] = organism: Mus musculus; experiment: Lowest dose of compound associated with clinical signs.; format: functional
[10] = test system: Rattus norvegicus; experiment: Compound was tested for hypotensive activity by measuring the average change in mean arterial blood pressure in mmHg after 4 hr at 150 mg/Kg oral dosing of a conscious rat; format: functional, Artery
[11] = test system: Rattus norvegicus; experiment: Compound was tested for hypotensive activity by measuring the average change in mean arterial blood pressure in mmHg after 24 hr at 150 mg/Kg oral dosing of a conscious rat; format: functional, Artery
[12] = organism: Mus musculus; experiment: Lowest dose of compound associated with clinical signs; NA is Not Acceptable.; format: functional, organism-based
[13] = test system: Rattus norvegicus; experiment: Compound was tested for hypotensive activity by measuring the average change in mean arterial blood pressure in mmHg after 24 hr at 1 mg/Kg oral dosing of a conscious rat; format: functional, Artery; method in brief: as §1
[14] = test system: Rattus norvegicus; experiment: Compound was tested for hypotensive activity by measuring the average change in mean arterial blood pressure in mmHg after 4 hr at 1 mg/Kg oral dosing of a conscious rat; format: functional, Artery; method in brief: as §1
[15] = organism: Mus musculus; experiment: Lowest dose of compound associated with clinical signs; format: functional
[16] = test system: Rattus norvegicus; experiment: Compound was tested for hypotensive activity by measuring the average change in mean arterial blood pressure in mmHg at 3 mg/Kg oral dosing of a conscious rat; IA is Inactive; format: functional, organism-based; details: Artery; method in brief: as §1
[17] = test system: Rattus norvegicus; experiment: Compound was tested for hypotensive activity by measuring the average change in mean arterial blood pressure in mmHg 24 hr after at 50 mg/Kg oral dosing of a conscious rat; format: functional, Artery; method in brief: as §1
[18] = test system: Rattus norvegicus; experiment: Compound was tested for hypotensive activity by measuring the average change in mean arterial blood pressure in mmHg after 24 hr at 10 mg/Kg oral dosing of a conscious rat; format: functional, Artery; method in brief: as §1
[19] = test system: Rattus norvegicus; experiment: Compound was tested for hypotensive activity by measuring the average change in mean arterial blood pressure in mmHg at 4 hr after at 50 mg/Kg oral dosing of a conscious rat; format: functional, Artery; method in brief: as §1
[20] = test system: Rattus norvegicus; experiment: Compound was tested for hypotensive activity by measuring the average change in mean arterial blood pressure in mmHg after 4 hr at 10 mg/Kg oral dosing of a conscious rat; format: functional, Artery; method in brief: as §1
[21] = test system: Rattus norvegicus; experiment: Compound was tested for hypotensive activity by measuring the average change in mean arterial blood pressure in mmHg after 24 hr at 0.1 mg/Kg oral dosing of a conscious rat; format: functional, Artery; method in brief: as §1
[22] = test system: Rattus norvegicus; experiment: Compound was tested for hypotensive activity by measuring the average change in mean arterial blood pressure in mmHg after 4 hr at 0.1 mg/Kg oral dosing of a conscious rat; format: functional, Artery; method in brief: as §1

Compound | Activity [1] | Activity [2] | Activity [3] | Activity [4] | Dose [5] | LD50 [6] | Activity [7] | Activity [8] | also measured
COc1ccc(N2CCN(C(=O)c3ccc(Nc4ccnc5cc(C(F)(F)F)ccc45)cc3)CC2)cc1 | -19 mmHg | -18 mmHg |  |  |  |  |  |  | 
COc1ccc(C2(O)CCN(C(=O)c3ccc(Nc4ccnc5cc(C(F)(F)F)ccc45)cc3)CC2)cc1 |  |  | -5 mmHg | -15 mmHg |  |  |  |  | 
COc1cc(N2CCN(C(=O)c3ccc(Nc4ccnc5cc(C(F)(F)F)ccc45)cc3)CC2)nc(OC)n1 | -13 mmHg | -29 mmHg | -24 mmHg | -10 mmHg | <100 mg/kg | > 3160 mg/kg | -2 mmHg | -12 mmHg | Dose [9]: <100 mg/kg
COc1ccc(N2CCN(Cc3ccc(Nc4ccnc5cc(C(F)(F)F)ccc45)cc3)CC2)cc1 | 1 mmHg | -1 mmHg |  |  |  |  |  |  | Activity [10]: -5 mmHg; Activity [11]: -16 mmHg
O=C(c1ccc(Nc2ccnc3cc(C(F)(F)F)ccc23)cc1)N1CCN(S(=O)(=O)c2ccc(Cl)cc2)CC1 |  |  | -34 mmHg | -20 mmHg | >3160 mg/kg | > 3160 mg/kg | -13 mmHg | -15 mmHg | Dose [9]: <100 mg/kg
COc1ccccc1N1CCN(C(=O)c2ccc(Nc3ccnc4cc(C(F)(F)F)ccc34)cc2)CC1 | -13 mmHg | -27 mmHg |  |  |  |  |  |  | 
Cc1cccc(C2(O)CCN(C(=O)c3ccc(Nc4ccnc5cc(C(F)(F)F)ccc45)cc3)CC2)c1 |  |  | -4 mmHg | -10 mmHg |  |  | -4 mmHg | -1 mmHg | 
O=C(c1ccc(Nc2ccnc3cc(C(F)(F)F)ccc23)cc1)N1CCC(O)(c2ccc(Cl)cc2)CC1 |  |  |  |  | <100 mg/kg | 237 mg/kg | -19 mmHg | -22 mmHg | DOSE [12]: Not acceptable
O=C(c1ccc(Nc2ccnc3cc(C(F)(F)F)ccc23)cc1)N1CCN(c2ccc(F)cc2)CC1 |  |  | -10 mmHg | -11 mmHg |  |  |  |  | Activity [13]: 1 mmHg; Activity [14]: -12 mmHg
COc1ccc(S(=O)(=O)N2CCN(C(=O)c3ccc(Nc4ccnc5cc(C(F)(F)F)ccc45)cc3)CC2)cc1 |  |  | -3 mmHg | -6 mmHg |  |  |  |  | 
CSc1nccc(N2CCN(C(=O)c3ccc(Nc4ccnc5cc(C(F)(F)F)ccc45)cc3)CC2)n1 |  |  | -16 mmHg | -8 mmHg |  |  |  |  | 
O=C(c1ccc(Nc2ccnc3cc(C(F)(F)F)ccc23)cc1)N1CCC(c2ccccc2)CC1 | -4 mmHg | -17 mmHg |  |  |  |  |  |  | 
Cc1ccccc1N1CCN(S(=O)(=O)c2ccc(Nc3ccnc4cc(C(F)(F)F)ccc34)cc2)CC1 |  |  | -13 mmHg | -10 mmHg |  |  | -1 mmHg | 0 mmHg | 
O=C(c1ccc(Nc2ccnc3cc(C(F)(F)F)ccc23)cc1)N1CCNCC1 |  |  |  |  | 1000 mg/kg | 1780 mg/kg |  |  | Dose [15]: 100 mg/kg; Activity [16]: inactive; Activity [17]: -22 mmHg; Activity [18]: -8 mmHg; Activity [19]: -15 mmHg; Activity [20]: -7 mmHg
O=C(c1ccc(Nc2ccnc3cc(C(F)(F)F)ccc23)cc1)N1CCN(c2ccccn2)CC1 |  |  | -13 mmHg | -10 mmHg | 316 mg/kg | 1400 mg/kg | 2 mmHg | -2 mmHg | Dose [9]: <100 mg/kg
Cc1cc(N2CCN(C(=O)c3ccc(Nc4ccnc5cc(C(F)(F)F)ccc45)cc3)CC2)nc(N)n1 | -3 mmHg | -4 mmHg |  |  |  |  |  |  | 
CN(C)S(=O)(=O)N1CCN(C(=O)c2ccc(Nc3ccnc4cc(C(F)(F)F)ccc34)cc2)CC1 |  |  | -6 mmHg | -18 mmHg | >3160 mg/kg | > 3160 mg/kg | -6 mmHg | -2 mmHg | Dose [9]: 100 mg/kg
Fc1ccc(N2CCN(Cc3ccc(Nc4ccnc5cc(C(F)(F)F)ccc45)cc3)CC2)cc1 | -4 mmHg | -18 mmHg |  |  |  |  |  |  | Activity ([4]; 5 mg/kg): -7 mmHg and -9 mmHg
O=C(c1ccc(Nc2ccnc3cc(C(F)(F)F)ccc23)cc1)N1CCN(c2[nH]cnc3ncnc2-3)CC1 | -4 mmHg | -3 mmHg |  |  |  |  |  |  | 
CS(=O)(=O)c1ccc(N2CCN(C(=O)c3ccc(Nc4ccnc5cc(C(F)(F)F)ccc45)cc3)CC2)cc1 |  |  | -16 mmHg | -10 mmHg | 1000 mg/kg | 3160 mg/kg | -7 mmHg | -5 mmHg | Dose [9]: 316 mg/kg
Cc1ccc(S(=O)(=O)N2CCN(C(=O)c3ccc(Nc4ccnc5cc(C(F)(F)F)ccc45)cc3)CC2)cc1 |  |  | -25 mmHg | -42 mmHg |  |  |  |  | 
Cc1cccc(C2=CCN(C(=O)c3ccc(Nc4ccnc5cc(C(F)(F)F)ccc45)cc3)CC2)c1 |  |  | -8 mmHg | -8 mmHg |  |  |  |  | 
COc1ccccc1N1CCN(S(=O)(=O)c2ccc(Nc3ccnc4cc(C(F)(F)F)ccc34)cc2)CC1 |  |  | -14 mmHg | -1 mmHg |  |  |  |  | 
O=C(c1ccc(Nc2ccnc3cc(C(F)(F)F)ccc23)cc1)N1CCN(c2ccccc2)CC1 | 4 mmHg | -13 mmHg |  |  |  |  |  |  | 
O=C(c1ccc(Nc2ccnc3cc(C(F)(F)F)ccc23)cc1)N1CC=C(c2ccc(Cl)cc2)CC1 |  |  | -16 mmHg | -7 mmHg | 316 mg/kg | 1000 mg/kg |  |  | Activity [21]: -11 mmHg; Activity [22]: -3 mmHg; Dose [9]: <100 mg/kg
COc1ccc(C2=CCN(C(=O)c3ccc(Nc4ccnc5cc(C(F)(F)F)ccc45)cc3)CC2)cc1 |  |  | -2 mmHg | -6 mmHg |  |  |  |  | 
